For experiment [1], the system named is A549/DDP. Kind of experiment: CCK-8 cell growth and sensitisation to DDP. The experiment is classed as cell-based, human. The procedure, abridged: (§1)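 Exponential-phase cells were trypsinised, diluted to 5 × 10^7/l and plated, then cultured 24 h at 37 °C. Test compound was added where indicated (DMF <0.2%), and DDP (saline stock 5.0 mM) was added 1 h later. After 72 h at 37 °C, CCK-8 was applied for 2 h and A450 was read. Live cells were calculated as % of the no-DDP, no-inhibitor control. Done in triplicate.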

For experiment [2], the system named is SGC7901/DDP. The experiment can be described thus: CCK-8 cell growth and sensitisation to DDP. The experiment is classed as cell-based, human. In short, it runs like this:
as §1

For experiment [3], the system named is SK-OV-3/DDP. The experiment can be described thus: CCK-8 cell growth and sensitisation to DDP. The experiment is classed as cell-based, human. The settings on record: SK-OV-3/DDP cells versus SK-OV-3 cells. The procedure, abridged: as §1
In experiment [4] the test system is COC1/DDP. The experiment can be described thus: CCK-8 cell growth and sensitisation to DDP. The experiment is classed as cell-based, human. In short, it runs like this:
as §1

Experiment [5] deals with A549/DDP. The experiment can be described thus: Apoptosis percentages. The settings on record: DDP alone 2.0 μM, EDEA alone 1.0 and 2.0 μM. It counts as cell-based, human.
The test system of experiment [6] is SGC7901/DDP. The experiment can be described thus: Apoptosis percentages. The note with it: DDP alone 2.0 μM, EDEA alone 1.0 and 2.0 μM. It counts as cell-based, human.
For experiment [7], the system named is drug-resistant cancers. The settings on record: cited from earlier work.

Molecules are shown by their SMILES.

`N.N.[Cl][Pt][Cl]` [DDP, cisplatin]: the “IC50 value of DDP in resistant versus parental cells” value is reported as about 7 fold in experiment [1], about 3 fold in experiment [2], about 4 fold in experiment [3] and about 4 fold in experiment [4]. The “effect of single agent on apoptosis percentages” value in experiment [5] and in experiment [6] was “did not greatly alter” each time.

For the compound `C=C(CC)C(=O)c1ccc(OCC(=O)O)c(Cl)c1Cl` [EAA, ethacrynic acid], in experiment [7], the “level that sensitised drug-resistant cancers to DDP in vitro” value is about 20 µM.

Source of the values: paper PMC8865112 (Journal of Enzyme Inhibition and Medicinal Chemistry, 2022).
